We go through 3 compounds from ChEMBL document CHEMBL4613213, “Anibamine and Its Analogues: Potent Antiplasmodial Agents from Aniba citrifolia” (J Nat Prod, 2020).

Molecules are shown by their SMILES. Activity calls are given as the source filed them. The rule behind the calls is not given here.

Data set [1] has as its system Plasmodium falciparum. In words: Antiplasmodial activity against Plasmodium falciparum Dd2 assessed as reduction in parasite growth after 72 hrs by SYBR Green 1 staining based assay. As to conditions: Plasmodium falciparum, Dd2, 72 h; read-out: IC50. The class given is functional, organism-based. In a few lines:
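Dd2 cultures started at ring stage, 1% hematocrit and 1% parasitemia. Grown 72 h at 37 °C in 5% CO2/5% O2/90% N2 across increasing drug concentrations. Viability read by SYBR Green I DNA quantitation in lysis buffer. IC50 from nonlinear regression; mean of three independent determinations, each in triplicate, ± SEM.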

The test system of data set [2] is Plasmodium falciparum. Briefly: Antiplasmodial activity against Plasmodium falciparum Dd2 schizonts form infected in erythrocytes assessed as reduction in parasite growth at 1 uM after 6 hrs by Giemsa staining based light microscopic method. The class given is functional, organism-based. The method in brief: (§1)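 Compound added at schizont stage (40–42 post-invasion). Morphology assessed on Giemsa-stained thin blood smears at 6, 24 and 48 h of treatment and compared with untreated controls. Two or more independent experiments.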

Data set [3] relates to Plasmodium falciparum. In words: Antiplasmodial activity against Plasmodium falciparum Dd2 schizonts form infected in erythrocytes assessed as reduction in reinvasion at 1 uM after 6 hrs by Giemsa staining based light microscopic method. The class given is functional, organism-based. In a few lines: as §1
Data set [4] has as its system Plasmodium falciparum. Briefly: Antiplasmodial activity against Plasmodium falciparum Dd2 schizonts form infected in erythrocytes assessed as reduction in ring stage formation at 1 uM after 6 hrs by Giemsa staining based light microscopic method. The class given is functional, organism-based. The method in brief:
as §1

Data set [5] has as its system Plasmodium falciparum. Briefly: Antiplasmodial activity against Plasmodium falciparum Dd2 ring stage form infected in erythrocytes assessed as reduction in parasite growth at 1 uM after 6 to 72 hrs by Giemsa staining based light microscopic method. The format is functional, organism-based. In a few lines:
(§2)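 Compound added at ring stage (2–4 h post-invasion). Development followed on Giemsa-stained thin blood smears after 6, 24, 48 and 72 h of treatment and compared with untreated controls. Two or more independent experiments.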

The subject of data set [6] is Plasmodium falciparum. In words: Antiplasmodial activity against Plasmodium falciparum Dd2 ring stage form infected in erythrocytes assessed as reduction in reinvasion at 1 uM after 48 to 72 hrs by Giemsa staining based light microscopic method. The format is functional, organism-based. The method in brief:
as §2

Data set [7] concerns Plasmodium falciparum. Briefly: Antiplasmodial activity against Plasmodium falciparum Dd2 schizonts form infected in erythrocytes assessed as reduction in parasite growth at 1.25 uM after 6 hrs by Giemsa staining based light microscopic method. The class given is functional, organism-based. The method in brief:
(§3)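 Dd2 intraerythrocytic cultures were treated either at ring stage (2–4 h post-invasion) or at schizont stage (40–42 post-invasion). Development and morphology were followed by light microscopy of Giemsa-stained thin blood smears at 6, 24, 48 and 72 h of treatment and compared with untreated controls. Data come from two or more independent experiments.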

Data set [8] concerns Plasmodium falciparum. In words: Antiplasmodial activity against Plasmodium falciparum Dd2 schizonts form infected in erythrocytes assessed as reduction in parasite growth at 0.5 uM after 6 hrs by Giemsa staining based light microscopic method. The format is functional, organism-based. In a few lines:
as §1

In data set [9] the test system is Plasmodium falciparum. In words: Antiplasmodial activity against Plasmodium falciparum Dd2 schizonts form infected in erythrocytes assessed as reduction in reinvasion at 1.25 uM after 6 hrs by Giemsa staining based light microscopic method. The format is functional, organism-based. The method in brief:
as §3

Data set [10] deals with Plasmodium falciparum. Briefly: Antiplasmodial activity against Plasmodium falciparum Dd2 schizonts form infected in erythrocytes assessed as reduction in reinvasion at 0.5 uM after 6 hrs by Giemsa staining based light microscopic method. The format is functional, organism-based. In a few lines: as §1
Data set [11] has as its system Plasmodium falciparum. Briefly: Antiplasmodial activity against Plasmodium falciparum Dd2 schizonts form infected in erythrocytes assessed as reduction in ring stage formation at 1.25 uM after 6 hrs by Giemsa staining based light microscopic method. The class given is functional, organism-based. The method in brief:
as §3

Data set [12] relates to Plasmodium falciparum. In words: Antiplasmodial activity against Plasmodium falciparum Dd2 schizonts form infected in erythrocytes assessed as reduction in ring stage formation at 0.5 uM after 6 hrs by Giemsa staining based light microscopic method. The format is functional, organism-based. In a few lines: as §1
The test system of data set [13] is Plasmodium falciparum. Briefly: Antiplasmodial activity against Plasmodium falciparum Dd2 schizonts form infected in erythrocytes assessed as reduction in trophozoites formation at 0.5 uM after 48 hrs by Giemsa staining based light microscopic method. The format is functional, organism-based. The method in brief:
as §1

The subject of data set [14] is Plasmodium falciparum. Briefly: Antiplasmodial activity against Plasmodium falciparum Dd2 schizonts form infected in erythrocytes assessed as morphological defects at 0.5 uM after 48 hrs by Giemsa staining based light microscopic method. The class given is functional, organism-based. In a few lines:
as §1

For data set [15], the system named is A2780. Briefly: Cytotoxicity against human A2780 cells assessed as reduction in cell viability after 2 days by AlamarBlue assay. The class given is ADME, cell-based. As to conditions: A2780, 48 h. In general terms: Resazurin is reduced to fluorescent resorufin, in cell work by metabolically active cells.
Data set [16] can be described thus: Cytotoxicity against mouse 3T3 cells by neutral red uptake assay. The format is cell-based. As to conditions: NIH3T3 cells, read-out: TC50 (the source's name).

As for `CCCCCCCC/C=C\c1c(C)cc2[n+](c1C)CCC2`, the half-inhibitory concentration (IC50) in [1] came out at 142 nM. For the same compound, the result in data set [2], in data set [3], in data set [4], in data set [5] and in data set [6] was inactive.

Take `CCCCCCCC/C=C\c1c(C)c(/C=C\CCCCCCCC)c2[n+](c1C)CCC2`: the outcome in [7], in data set [8], in [9], in data set [10], in data set [11] and in [12] was inactive. Besides, the outcome in data set [13] and in data set [14] was Active.

Regarding `CCCCCCCC/C=C\c1c(C)c(/C=C\CCCCCCCC)c2[n+](c1C)CCC2` [ANIBAMINE], the figures for the half-inhibitory concentration (IC50) in data set [1] and in data set [15] were 170 nM and 223 nM, respectively. Further, the CC50 in [16] was above 22000 nM.

By IC50 is commonly meant the concentration at which inhibition is half-maximal.
